From ChEMBL document CHEMBL1687890, “Design, synthesis, pharmacological evaluation, and structure-activity study of novel endomorphin analogues with multiple structural modifications” (J Med Chem, 2011)

How the values were obtained:
[1] = Half life in rat brain homogenate by RP-HPLC; format: ADME, tissue-based
Method in brief: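 Peptide (1 mM stock in 50 mM Tris-HCl pH 7.4, 1:10 into homogenate) incubated at 37 °C with crude rat brain homogenate (5.0 mg/mL protein). Aliquots quenched with HCl, centrifuged, supernatant run on RP-HPLC. k from linear regression of ln(A/A0) vs time over at least 5 time points; t1/2 = ln2/k, pseudo-first-order. At least three experiments.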

[2] = molecular target: Mu-type opioid receptor (Rattus norvegicus) (UniProt P33535); experiment: Agonist activity at opioid receptor in mu rat brain membrane by [35S]GTPgammaS binding assay relative to baseline in presence of opioid-selective antagonist naloxone; format: functional, cell membranes
Mu-type opioid receptor (Rattus norvegicus), sequence (P33535 whole entry): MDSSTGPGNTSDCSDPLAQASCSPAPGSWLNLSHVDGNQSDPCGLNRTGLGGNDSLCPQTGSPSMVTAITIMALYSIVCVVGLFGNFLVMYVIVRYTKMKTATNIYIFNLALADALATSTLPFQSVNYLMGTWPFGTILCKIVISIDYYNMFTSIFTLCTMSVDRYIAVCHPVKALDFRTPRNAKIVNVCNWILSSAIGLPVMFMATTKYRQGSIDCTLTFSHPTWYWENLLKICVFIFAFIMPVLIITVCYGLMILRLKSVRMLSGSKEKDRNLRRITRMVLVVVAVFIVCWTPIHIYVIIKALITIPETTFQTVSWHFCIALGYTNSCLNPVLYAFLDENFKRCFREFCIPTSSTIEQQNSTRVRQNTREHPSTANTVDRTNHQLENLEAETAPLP

[3] = molecular target: Mu-type opioid receptor (Rattus norvegicus) (UniProt P33535); experiment: Agonist activity at mu opioid receptor in rat brain membrane by [35S]GTPgammaS binding assay relative to baseline; format: functional, cell membranes
Mu-type opioid receptor [4] = molecular target: T1, Mu-type opioid receptor (Rattus norvegicus, UniProt P33535); experiment: Displacement of [3H]DAMGO from mu opioid receptor in rat brain membrane homogenate by liquid scintillation counting; format: cell membranes
T1 sequence (P33535 whole entry): as above

[5] = molecular target: Delta-type opioid receptor (Rattus norvegicus, UniProt P33533); experiment: Displacement of [3H][Ile5,6]deltorphin2 from delta opioid receptor in rat brain membrane homogenate by liquid scintillation counting; format: cell membranes
Delta-type opioid receptor, sequence (P33533 whole entry): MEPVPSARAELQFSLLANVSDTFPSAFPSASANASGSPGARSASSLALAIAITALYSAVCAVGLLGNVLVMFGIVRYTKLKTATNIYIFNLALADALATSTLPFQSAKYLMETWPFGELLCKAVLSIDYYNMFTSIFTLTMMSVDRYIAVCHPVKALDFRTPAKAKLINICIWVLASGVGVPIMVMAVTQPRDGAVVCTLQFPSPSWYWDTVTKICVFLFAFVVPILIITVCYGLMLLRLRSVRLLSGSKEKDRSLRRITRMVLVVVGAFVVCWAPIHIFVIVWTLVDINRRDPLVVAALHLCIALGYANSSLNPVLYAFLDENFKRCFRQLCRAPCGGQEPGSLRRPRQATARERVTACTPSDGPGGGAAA

Rattus norvegicus = organism: Rattus norvegicus; experiment: Selectivity ratio of Ki for delta opioid receptor in rat brain to mu opioid receptor in rat brain; format: tissue-based
Mu-type opioid receptor [6] = molecular target: T1, Mu-type opioid receptor; experiment: Agonist activity at mu opioid receptor in rat brain membrane by [35S]GTPgammaS binding assay; format: functional, cell membranes

Structure (SMILES)	half-life [1] [h]	Emax [2] [%]	Emax [3] [%]	Ki (Mu-type opioid receptor [4]) [nM]	Ki [5] [nM]	Ratio Ki (Rattus norvegicus)	EC50 (Mu-type opioid receptor [6]) [nM]
NC(=O)[C@H](Cc1ccccc1)NC(=O)[C@H](Cc1c[nH]c2ccccc12)NC(=O)[C@@H]1CCCN1C(=O)[C@@H](N)Cc1ccc(O)cc1 [ENDOMORPHIN-1]	0.105	124	149	–	–	–	–
Cc1cc(CC(N)C(=O)N[C@@H]2CCCC[C@@H]2C(=O)N[C@@H](Cc2c[nH]c3ccccc23)C(=O)NC(Cc2ccc(F)cc2)C(N)=O)cc(C)c1O (some centres undefined)	–	127	163	11.1	2640	237	8.1
C[C@@H](NC(=O)[C@@H](N)Cc1ccc(O)cc1)C(=O)NCC(=O)N(C)[C@@H](Cc1ccccc1)C(=O)NCCO	–	119	178	–	–	–	–
NC(=O)C(Cc1ccc(F)cc1)NC(=O)[C@H](Cc1ccccc1)NC(=O)[C@@H]1CCCC[C@@H]1NC(=O)[C@@H](N)Cc1ccc(O)cc1 (some centres undefined)	–	–	–	–	689	–	–
C[C@H](c1ccccc1)[C@@H](NC(=O)[C@H](Cc1c[nH]c2ccccc12)NC(=O)[C@H]1CCCC[C@H]1NC(=O)[C@@H](N)Cc1ccc(O)cc1)C(N)=O	–	–	–	34.6	3360	97	–
NC(=O)C(Cc1ccc(F)cc1)NC(=O)[C@H](Cc1c[nH]c2ccccc12)NC(=O)[C@H]1CCCC[C@H]1NC(=O)[C@@H](N)Cc1ccc(O)cc1 (some centres undefined)	> 20	125	174	3.2	571	178	380
NC(=O)[C@H](Cc1ccccc1)NC(=O)[C@H](Cc1ccccc1)NC(=O)[C@@H]1CCCN1C(=O)[C@@H](N)Cc1ccc(O)cc1 [ENDOMORPHIN 2]	0.095	123	163	–	–	–	–
Cc1cc(CC(N)C(=O)N[C@@H]2CCCC[C@@H]2C(=O)N[C@@H](Cc2ccccc2)C(=O)NC(Cc2ccc(F)cc2)C(N)=O)cc(C)c1O (some centres undefined)	> 20	–	–	–	96	–	–
NC(=O)C(Cc1ccc(F)cc1)NC(=O)[C@H](Cc1c[nH]c2ccccc12)NC(=O)[C@@H]1CCCC[C@@H]1NC(=O)[C@@H](N)Cc1ccc(O)cc1 (some centres undefined)	–	–	–	143	7820	54	–
Cc1cc(CC(N)C(=O)N[C@@H]2CCCC[C@@H]2C(=O)N[C@@H](Cc2c[nH]c3ccccc23)C(=O)N[C@H](C(N)=O)[C@@H](C)c2ccccc2)cc(C)c1O (some centres undefined)	–	145	162	0.93	123	132	22.1
C[C@H](c1ccccc1)[C@@H](NC(=O)[C@H](Cc1ccccc1)NC(=O)[C@H]1CCCC[C@H]1NC(=O)[C@@H](N)Cc1ccc(O)cc1)C(N)=O	–	–	–	–	1270	–	–
Cc1cc(CC(N)C(=O)N[C@@H]2CCCC[C@@H]2C(=O)N[C@@H](Cc2ccccc2)C(=O)N[C@@H](C(N)=O)[C@H](C)c2ccccc2)cc(C)c1O (some centres undefined)	–	–	–	9.7	198	20	–
Cc1cc(CC(N)C(=O)N[C@@H]2CCCC[C@@H]2C(=O)N[C@@H](Cc2ccccc2)C(=O)N[C@H](C(N)=O)[C@@H](C)c2ccccc2)cc(C)c1O (some centres undefined)	> 20	146	159	0.47	142	302	17
Cc1cc(CC(N)C(=O)N[C@@H]2CCCC[C@@H]2C(=O)N[C@@H](Cc2c[nH]c3ccccc23)C(=O)N[C@@H](C(N)=O)[C@H](C)c2ccccc2)cc(C)c1O (some centres undefined)	–	–	–	4.11	287	69	–
C[C@@H](c1ccccc1)[C@H](NC(=O)[C@H](Cc1c[nH]c2ccccc12)NC(=O)[C@H]1CCCC[C@H]1NC(=O)[C@@H](N)Cc1ccc(O)cc1)C(N)=O	> 20	130	162	4.2	1440	343	264
NC(=O)C(Cc1ccc(F)cc1)NC(=O)[C@H](Cc1ccccc1)NC(=O)[C@H]1CCCC[C@H]1NC(=O)[C@@H](N)Cc1ccc(O)cc1 (some centres undefined)	–	–	–	–	366	–	–
C[C@@H](c1ccccc1)[C@H](NC(=O)[C@H](Cc1ccccc1)NC(=O)[C@H]1CCCC[C@H]1NC(=O)[C@@H](N)Cc1ccc(O)cc1)C(N)=O	–	–	–	–	661	–	–
